A short description of assay [1]: Inhibition of adenylosuccinate synthase at 5:1 aspartate to compound ratio.
A short description of assay [2]: Inhibition of adenylosuccinate synthase at 1:1 aspartate to compound ratio.
Assay [3] can be described thus: Inhibition of adenylosuccinate synthase at 10 mM. Summed up:
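Recombinant His-tagged AdSS (pMOB45 in E. coli BL21(DE3), IPTG-induced at 18 °C, IMAC-purified); 2.0 µg per 100 µl reaction in 20 mM Hepes pH 7.5, 50 µM IMP, 25 µM GTP, 500 µM MgCl2, 10 mM test compound. Started at room temperature with 100 or 500 µM aspartate, frozen after 5 min. Adenylosuccinate quantified by HPLC (266 nm, pH 4.4 phosphate/PIC A/methanol), peak areas over three runs.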

Molecules are shown by their SMILES. The source made the active and inactive calls. No cut-off for these calls is given here.

For `O=CN(O)CCC(=O)O`, the inhibition entry in assay [1] and in assay [2] was “inactive” each time.
Turning to `O=CN(O)CCCCC(=O)O`, the inhibition entry in assay [1] and in assay [2] was “inactive” in each case.
Regarding `CCC(C)C(C(=O)O)N(O)C=O` (centres undefined), the inhibition – broadly, the drop in the measured response relative to a control, in per cent – in assay [1] was “inactive”. In assay [2], the inhibition result is “Active”.
As to `O=CN(O)CC(=O)O`, the inhibition in assay [1] (concentration not given here) amounted to 80%. In addition, the inhibition entry in assay [2] is “inactive”. The inhibition entry in assay [3] was “Active”.
For `O=C(O)CCNO`, the inhibition result in assay [1] and in assay [2] was “inactive” throughout.
Take `CCC(C(=O)O)N(O)C=O` (centres undefined): in assay [1], the inhibition result was “inactive”. For the same molecule, the inhibition result in assay [2] is “Active”.
Take `CC(C(=O)O)N(O)C=O` (centres undefined): the inhibition stood at 50% in assay [1] (concentration not given here) and 90% in assay [2] (concentration not given here).
On to `CCCC(C(=O)O)N(O)C=O` (centres undefined), for which the inhibition result in assay [1] is “inactive”. Besides, in assay [2], the inhibition entry was “Active”.
As for `CC(CCC(=O)O)NO` (centres undefined), the inhibition entry in assay [1] and in assay [2] was “inactive” throughout.
As to `O=C(O)CCCNO`, the inhibition entry in assay [1] and in assay [2] was “inactive” throughout.
As for `O=CN(O)CCCC(=O)O`, the inhibition result in assay [1] and in assay [2] was “inactive” throughout.
With `O=CN(O)C(CCC(=O)O)C(=O)O` (centres undefined), the inhibition in assay [2] (concentration not given here) stood at 60%.
Take `CC(CCC(=O)O)N(O)C=O` (centres undefined): the inhibition entry in assay [1] and in assay [2] was “inactive” in each case.
As for `O=C(O)CNO`, the inhibition result in assay [1] and in assay [2] was “inactive” throughout.
For `O=CN(O)C(CC(=O)O)C(=O)O` (centres undefined), the inhibition in assay [2] (concentration not given here) was 30%.

Values taken from ChEMBL document CHEMBL1641561, “Evaluation of hadacidin analogues” (Bioorg Med Chem Lett, 2011).
